How the values were obtained:
Plasmodium falciparum [1] = assay: Antimalarial activity against Plasmodium falciparum DD2; assay type: functional, organism-based
Plasmodium falciparum [2] = assay: Antimalarial activity against Plasmodium falciparum K1; assay type: functional, organism-based
Plasmodium falciparum [3] = assay: Antimalarial activity against Plasmodium falciparum GC03; assay type: functional, organism-based
Plasmodium falciparum [4] = assay: Antimalarial activity against Plasmodium falciparum V1/S; assay type: functional, organism-based; settings: V1S
Plasmodium falciparum [5] = assay: Antimalarial activity against Plasmodium falciparum HB3; assay type: functional, organism-based
Plasmodium falciparum [6] = assay: Antimalarial activity against Plasmodium falciparum PH3; assay type: functional, organism-based
Plasmodium falciparum [7] = assay: Antimalarial activity against Plasmodium falciparum TM4; assay type: functional, organism-based
Plasmodium falciparum [8] = assay: Antimalarial activity against Plasmodium falciparum 3D7; assay type: functional, organism-based
[9] = Chemical stability assessed as endoperoxide recovery after 4 hrs by iron degradation study; assay type: physicochemical; settings: read-out: Stability
Method in brief: (§1)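 Endoperoxide (1.0 equiv FeBr₂) was held in THF for 4, 8, 24 or 48 h. The residue was purified by flash column chromatography, and the percent recovery of starting endoperoxide was calculated.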

[10] = Chemical stability assessed as endoperoxide recovery after 8 hrs by iron degradation study; assay type: physicochemical; settings: read-out: Stability; method in brief: as §1
[11] = Chemical stability assessed as endoperoxide recovery after 24 hrs by iron degradation study; assay type: physicochemical; settings: read-out: Stability; method in brief: as §1
[12] = Chemical stability assessed as endoperoxide recovery after 48 hrs by iron degradation study; assay type: physicochemical; settings: read-out: Stability; method in brief: as §1
[13] = Cytotoxicity against rat L6 cells by resazurin reduction assay; assay type: cell-based; settings: read-out: TC50 (the source's name)
Method in brief: (§2)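 Cytotoxicity was read by resazurin reduction. A single full dose-response curve was built from 10 independent drug concentrations to give TOX₅₀.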

[14] = Cytotoxicity against human MRC5 cells by resazurin reduction assay; assay type: cell-based; settings: read-out: TC50 (the source's name); method in brief: as §2
[15] = Cytotoxicity against african green monkey Vero cells by resazurin reduction assay; assay type: cell-based; settings: chlorocebus sabaeus, read-out: TC50 (the source's name); method in brief: as §2
[16] = Cytotoxicity against rat H9c(2-1) cells by resazurin reduction assay; assay type: cell-based; settings: read-out: TC50 (the source's name); method in brief: as §2
[17] = Therapeutic index, ratio of TOX50 for human […] cells to IC50 Plasmodium falciparum 3D7; assay type: cell-based
Method in brief: (§3)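 TOX₅₀ came from resazurin reduction, with single full dose-response curves over 10 independent concentrations. The index is TOX₅₀ divided by the IC₅₀ against the P. falciparum 3D7 isolate.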

[18] = Therapeutic index, ratio of TOX50 for rat L6 cells to IC50 Plasmodium falciparum 3D7; assay type: cell-based; method in brief: as §3
[19] = Therapeutic index, ratio of TOX50 for human MRC5 cells to IC50 Plasmodium falciparum 3D7; assay type: cell-based; method in brief: as §3
[20] = Therapeutic index, ratio of TOX50 for african green monkey (Cercopithecus aethiops) Vero cells to IC50 Plasmodium falciparum 3D7; assay type: cell-based; method in brief: as §3
[21] = Therapeutic index, ratio of TOX50 for rat H9c(2-1) cells to IC50 Plasmodium falciparum 3D7; method in brief: as §3
Salmonella typhimurium [22] = assay: Genotoxicity against Salmonella Typhimurium TA 1535/pSK1002 assessed as induction of umu operon expression; assay type: toxicity, organism-based; settings: salmonella enterica subsp. enterica serovar typhimurium
Salmonella typhimurium [23] = assay: Genotoxicity against Salmonella Typhimurium TA 1535/pSK1002 assessed as induction of umu operon expression in presence of rat liver S9 fraction; assay type: toxicity, organism-based; settings: salmonella enterica subsp. enterica serovar typhimurium
Method in brief: (§4)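 SOS/umu assay with rat liver S9-mix for metabolic activation. Tester strains carry plasmid pSK1002 with a umuC-lacZ fusion, and induced β-galactosidase activity is the read-out. Positive controls checked strain response. The highest concentration tested was 50 µM.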

Salmonella typhimurium [24] = assay: Genotoxicity against Salmonella Typhimurium NM2009 assessed as induction of umu operon expression; assay type: toxicity, organism-based; settings: salmonella enterica subsp. enterica serovar typhimurium
Salmonella typhimurium [25] = assay: Genotoxicity against Salmonella Typhimurium NM2009 assessed as induction of umu operon expression in presence of rat liver S9 fraction; assay type: toxicity, organism-based; settings: salmonella enterica subsp. enterica serovar typhimurium; method in brief: as §4
[26] = Chemical stability in dichloromethane assessed as tetraoxane recovery after 7 days; assay type: physicochemical; settings: read-out: Stability
[27] = Chemical stability in dichloromethane in presence of formic acid assessed as tetraoxane recovery after 7 days; assay type: physicochemical; settings: dichloromethane with formic acid; read-out: Stability
[28] = Chemical stability in water assessed as tetraoxane recovery after 7 days; assay type: physicochemical; settings: read-out: Stability
[29] = Chemical stability in phosphate buffer assessed as tetraoxane recovery at pH 7.4 after 16 hrs; assay type: physicochemical; settings: read-out: Stability
[30] = Cytotoxicity against human […] cells by resazurin reduction assay; assay type: cell-based; settings: read-out: TC50 (the source's name); method in brief: as §2
Plasmodium falciparum [31] = assay: Antimalarial activity against Plasmodium falciparum
Plasmodium berghei = assay: Antimalarial activity against Plasmodium berghei ANKA infected mice (Mus musculus) by peroral dose; assay type: functional; settings: po

Structure (SMILES): CCN(CC)Cc1cc(Nc2ccnc3cc(Cl)ccc23)ccc1O
- IC50 (Plasmodium falciparum [1]): 6.1 nM
- IC50 (Plasmodium falciparum [2]): 10.2 nM
- IC50 (Plasmodium falciparum [3]): 4.5 nM
- IC50 (Plasmodium falciparum [4]): 7.7 nM
- IC50 (Plasmodium falciparum [5]): 5.9 nM
- IC50 (Plasmodium falciparum [6]): 4.7 nM
- IC50 (Plasmodium falciparum [7]): 6.4 nM

Structure (SMILES): O=S(=O)(c1ccc(Cl)cc1)N1CCC2(CC1)OOC1(OO2)C2CC3CC(C2)CC1C3
- IC50 (Plasmodium falciparum [8]): 22.7 nM

Structure (SMILES): CS(=O)(=O)N1CCC2(CC1)OOC1(CCCCCCCCCCC1)OO2
- IC50 (Plasmodium falciparum [8]): 27.8 nM

Structure (SMILES): O=S(=O)(c1ccc(C(F)(F)F)cc1)N1CCC2(CC1)OOC1(OO2)C2CC3CC(C2)CC1C3
- IC50 (Plasmodium falciparum [8]): 20.7 nM

Structure (SMILES): O=C(N1CCOCC1)N1CCC2(CC1)OOC1(OO2)C2CC3CC(C2)CC1C3
- IC50 (Plasmodium falciparum [8]): 4.7 nM

Structure (SMILES): O=S(=O)(CC(F)(F)F)N1CCC2(CC1)OOC1(OO2)C2CC3CC(C2)CC1C3
- IC50 (Plasmodium falciparum [8]): 14.3 nM

Structure (SMILES): O=C(CCc1ccc(S(=O)(=O)N2CCC3(CC2)OOC2(OO3)C3CC4CC(C3)CC2C4)cc1)NCCCCNc1ccc([N+](=O)[O-])c2nonc12
- IC50 (Plasmodium falciparum [8]): 16 nM

Structure (SMILES): O=S(=O)(c1ccccc1)N1CCC2(CC1)COC1(OO2)C2CC3CC(C2)CC1C3 (centres undefined)
- remaining at 4 h [9]: 96.8%
- remaining at 8 h [10]: 84.9%
- remaining at 24 h [11]: 56.7%
- remaining at 48 h [12]: 43.2%

Structure (SMILES): CC(C)S(=O)(=O)N1CCC2(CC1)OOC1(OO2)C2CC3CC(C2)CC1C3
- IC50 (Plasmodium falciparum [8]): 5.87 nM

Structure (SMILES): CCS(=O)(=O)N1CCC2(CC1)OOC1(OO2)C2CC3CC(C2)CC1C3
- CC50 [13]: 31000 nM
- CC50 [14]: > 50000 nM
- CC50 [15]: > 50000 nM
- CC50 [16]: > 50000 nM
- TI [17]: > 9090
- TI [18]: 5640
- TI [19]: > 9090
- TI [20]: > 9090
- TI [21]: > 9090
- Activity (Salmonella typhimurium [22]): 1.03
- Activity (Salmonella typhimurium [23]): 0.98
- Activity (Salmonella typhimurium [24]): 1.07
- Activity (Salmonella typhimurium [25]): 0.95
- remaining at 168 h [26]: 96.2%
- remaining at 168 h [27]: 92.3%
- remaining at 168 h [28]: 97.8%
- remaining at 16 h [29]: 93.2%
- IC50 (Plasmodium falciparum [8]): 5.55 nM
- IC50 (Plasmodium falciparum [1]): 3 nM
- IC50 (Plasmodium falciparum [2]): 3 nM
- IC50 (Plasmodium falciparum [3]): 3 nM
- IC50 (Plasmodium falciparum [4]): 2.7 nM
- IC50 (Plasmodium falciparum [5]): 3.8 nM
- IC50 (Plasmodium falciparum [6]): 1.9 nM
- IC50 (Plasmodium falciparum [7]): 2.4 nM
- CC50 [30]: > 50000 nM

Structure (SMILES): CS(=O)(=O)N1CCC2(CC1)OOC1(OO2)C2CC3CC(C2)CC1C3
- IC50 (Plasmodium falciparum [8]): 10.2 nM

Structure (SMILES): O=S(=O)(c1ccccc1)N1CCC2(CC1)OOC1(CCCCCCCCCCC1)OO2
- IC50 (Plasmodium falciparum [8]): 131 nM

Structure (SMILES): CCS(=O)(=O)N1C2CCC1CC1(C2)OOC2(OO1)C1CC3CC(C1)CC2C3 (centres undefined)
- IC50 (Plasmodium falciparum [8]): 60.6 nM

Structure (SMILES): O=S(=O)(c1ccccc1)N1CCC2(CC1)OCC1(OO2)C2CC3CC(C2)CC1C3 (centres undefined)
- IC50 (Plasmodium falciparum [8]): > 1000 nM

Structure (SMILES): O=S(=O)(C1CC1)N1CCC2(CC1)OOC1(OO2)C2CC3CC(C2)CC1C3
- CC50 [13]: > 50000 nM
- CC50 [14]: > 50000 nM
- CC50 [15]: > 50000 nM
- CC50 [16]: > 50000 nM
- TI [17]: > 14300
- TI [18]: > 14300
- TI [19]: > 14300
- TI [20]: > 14300
- TI [21]: > 14300
- Activity (Salmonella typhimurium [22]): 1.05
- Activity (Salmonella typhimurium [23]): 0.99
- Activity (Salmonella typhimurium [24]): 1.09
- Activity (Salmonella typhimurium [25]): 1.07
- IC50 (Plasmodium falciparum [8]): 3.52 nM
- CC50 [30]: > 50000 nM

Structure (SMILES): O=S(=O)(c1ccccc1)N1CCC2(CC1)OOC1(O2)C2CC3CC(C2)CC1C3 (centres undefined)
- remaining at 4 h [9]: 11%
- remaining at 8 h [10]: 9%
- remaining at 24 h [11]: 2.6%
- remaining at 48 h [12]: 0%
- IC50 (Plasmodium falciparum [8]): 4.98 nM

Structure (SMILES): O=S(=O)(c1ccc(F)cc1)N1CCC2(CC1)OOC1(OO2)C2CC3CC(C2)CC1C3
- IC50 (Plasmodium falciparum [8]): 16.7 nM

Structure (SMILES): O=S(=O)(c1ccccc1)N1CCC2(CC1)OOC1(OO2)C2CC3CC(C2)CC1C3
- remaining at 4 h [9]: 88.7%
- remaining at 8 h [10]: 80.5%
- remaining at 24 h [11]: 72%
- remaining at 48 h [12]: 69%
- IC50 (Plasmodium falciparum [8]): 5.46 nM

Structure (SMILES): O=C(CC1CCC2(CC1)OOC1(OO2)C2CC3CC(C2)CC1C3)N1CCOCC1 (centres undefined)
- Activity (Salmonella typhimurium [22]): 1.04
- Activity (Salmonella typhimurium [23]): 0.98
- Activity (Salmonella typhimurium [24]): 1.22
- Activity (Salmonella typhimurium [25]): 1.02
- IC50 (Plasmodium falciparum [31]): 5.2 nM

Structure (SMILES): CC(C)S(=O)(=O)N1CCC2(CC1)OOC1(CCCCCCCCCCC1)OO2
- IC50 (Plasmodium falciparum [8]): 86.4 nM

Structure (SMILES): CCS(=O)(=O)N1CCC2(CC1)OOC1(CCCCCCCCCCC1)OO2
- IC50 (Plasmodium falciparum [8]): 29.1 nM

Structure (SMILES): C[C@H]1[C@H](OC(=O)CCC(=O)O)O[C@@H]2OC3(C)CC[C@H]4[C@H](C)CC[C@@H]1[C@@]24OO3 (single isomer, unassigned) [SODIUM ARESUNATE]
- IC50 (Plasmodium falciparum [8]): 0.6 nM
- IC50 (Plasmodium falciparum [2]): 0.7 nM

Structure (SMILES): Nc1ccc2cc3ccccc3cc2c1 [2-AMINOANTHRACENE]
- Activity (Salmonella typhimurium [22]): 1.1
- Activity (Salmonella typhimurium [23]): 7.34
- Activity (Salmonella typhimurium [24]): 1.08
- Activity (Salmonella typhimurium [25]): 6.09

Structure (SMILES): C[C@@H]1CC[C@H]2[C@@H](C)C(=O)O[C@@H]3O[C@@]4(C)CC[C@@H]1[C@]32OO4 [ARTEMISININ]
- IC50 (Plasmodium falciparum [8]): 9.2 nM
- ED50 (Plasmodium berghei): 8.42 mg/kg
